Measured values reported in ChEMBL document CHEMBL3046550, “Design, synthesis, and insecticidal evaluation of new benzoylureas containing amide and sulfonate groups based on the sulfonylurea receptor protein binding site for diflubenzuron and glibenclamide” (2013).

Legend:
Assay type in all cases: functional
Details in all cases: 96 h
Plutella xylostella [1] = assay: Larvicidal activity against second-instar larvae of Plutella xylostella (diamondback moth) infected in compound-treated cabbage leaves assessed as mortality at 200 mg/l measured after 4 days
How it was run: (§1)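 Test solutions at the different concentrations were made by dissolving compounds in DMF and adding distilled water.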

Mythimna separata [2] = assay: Larvicidal activity against fourth instar larvae of Mythimna separata (Oriental armyworm) infected compound-treated corn leaves assessed as mortality at 10 mg/l measured after 4 days
How it was run: (§2)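 Petri dishes each infested with 10 fourth-instar larvae; percentage mortality scored 4 days after treatment. Three replicates per treatment, with the reported value the mean of the three.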

Mythimna separata [3] = assay: Larvicidal activity against fourth instar larvae of Mythimna separata (Oriental armyworm) infected compound-treated corn leaves assessed as mortality at 50 mg/l measured after 4 days; how it was run: as §2
Mythimna separata [4] = assay: Larvicidal activity against fourth instar larvae of Mythimna separata (Oriental armyworm) infected compound-treated corn leaves assessed as mortality at 100 mg/l measured after 4 days; how it was run: as §2
Mythimna separata [5] = assay: Larvicidal activity against fourth instar larvae ofMythimna separata (Oriental armyworm) infected compound-treated corn leaves assessed as mortality at 200 mg/l measured after 4 days; how it was run: as §2
Plutella xylostella [6] = assay: Larvicidal activity against second-instar larvae of Plutella xylostella (diamondback moth) infected in compound-treated cabbage leaves assessed as mortality at 20 mg/l measured after 4 days; how it was run: as §1
Mythimna separata [7] = assay: Larvicidal activity against fourth instar larvae of Mythimna separata (Oriental armyworm) infected compound-treated corn leaves assessed as mortality at 1 mg/l measured after 4 days; how it was run: as §2
Mythimna separata [8] = assay: Larvicidal activity against fourth instar larvae of Mythimna separata (Oriental armyworm) infected compound-treated corn leaves assessed as mortality at 2.5 mg/l measured after 4 days; how it was run: as §2
Mythimna separata [9] = assay: Larvicidal activity against fourth instar larvae of Mythimna separata (Oriental armyworm) infected compound-treated corn leaves assessed as mortality at 5 mg/l measured after 4 days; how it was run: as §2
Plutella xylostella [10] = assay: Larvicidal activity against second-instar larvae of Plutella xylostella (diamondback moth) infected in compound-treated cabbage leaves assessed as mortality at 2 mg/l measured after 4 days; how it was run: as §1
Plutella xylostella [11] = assay: Larvicidal activity against second-instar larvae of Plutella xylostella (diamondback moth) infected in compound-treated cabbage leaves assessed as mortality at 5 mg/l measured after 4 days; how it was run: as §1
Mythimna separata [12] = assay: Larvicidal activity against fourth instar larvae of Mythimna separata (Oriental armyworm) infected compound-treated corn leaves assessed as mortality at 20 mg/l measured after 4 days; how it was run: as §2

SMILES	mortality at 200 µg/mL (Plutella xylostella [1]) [%]	mortality at 50 µg/mL (Mythimna separata [3]) [%]	mortality at 100 µg/mL (Mythimna separata [4]) [%]	mortality at 200 µg/mL (Mythimna separata [5]) [%]	other results
CCCCCOS(=O)(=O)c1ccc(NC(=O)NC(=O)c2c(F)cccc2F)cc1	30	60	100	100	mortality at 10 µg/mL (Mythimna separata [2]): 95%
O=C(NC(=O)c1c(F)cccc1F)Nc1ccc(S(=O)(=O)OC(C(F)(F)F)C(F)(F)F)cc1	60	–	–	0	mortality at 20 µg/mL (Plutella xylostella [6]): 20%
O=C(NC(=O)c1c(F)cccc1F)Nc1ccc(S(=O)(=O)OCCCl)cc1	30	40	100	100	–
CCCCNC(=O)c1ccc(NC(=O)NC(=O)c2c(F)cccc2F)cc1	0	–	–	0	–
O=C(NC(=O)c1c(F)cccc1F)Nc1ccc(S(=O)(=O)OCCF)cc1	20	0	100	100	–
CN(C(=O)c1ccc(NC(=O)NC(=O)c2c(F)cccc2F)cc1)c1ccc(Cl)cc1	0	–	–	0	–
CC(C)(C)NC(=O)c1ccc(NC(=O)NC(=O)c2c(F)cccc2F)cc1	0	50	100	100	–
CC(C)N(C(=O)c1ccc(NC(=O)NC(=O)c2c(F)cccc2F)cc1)C(C)C	–	–	–	0	mortality at 20 µg/mL (Plutella xylostella [6]): 100%
O=C(NC(=O)c1c(F)cccc1F)Nc1ccc(C(=O)N2CCOCC2)cc1	0	–	–	0	–
O=C(NC(=O)c1c(F)cccc1F)Nc1ccc(S(=O)(=O)Oc2ccc(Cl)cc2)cc1	0	–	–	0	–
O=C(NC(=O)c1c(F)cccc1F)Nc1ccc(C(=O)Nc2ccc(Cl)cc2)cc1	0	–	–	0	–
O=C(NC(=O)c1c(F)cccc1F)Nc1ccc(S(=O)(=O)OCCCCCl)cc1	20	20	100	100	–
O=C(NC(=O)c1c(F)cccc1F)Nc1ccc(CO/N=C(/c2ccc(Cl)cc2)C2CC2)cc1 [FLUCYCLOXURON]	–	–	–	–	mortality at 1 µg/mL (Mythimna separata [7]): 10%; mortality at 2.5 µg/mL (Mythimna separata [8]): 50%; mortality at 5 µg/mL (Mythimna separata [9]): 90%
CC(C)(C)c1ccc(CNC(=O)c2ccc(NC(=O)NC(=O)c3c(F)cccc3F)cc2)cc1	0	–	–	0	–
CC1CCC(C(C)C)C(OS(=O)(=O)c2ccc(NC(=O)NC(=O)c3c(F)cccc3F)cc2)C1 (stereo not drawn)	0	–	–	0	–
O=C(NC(=O)c1c(F)cccc1F)Nc1ccc(S(=O)(=O)OCC(F)(F)F)cc1	100	100	100	100	mortality at 2 µg/mL (Plutella xylostella [10]): 40%; mortality at 5 µg/mL (Plutella xylostella [11]): 90%; mortality at 20 µg/mL (Plutella xylostella [6]): 100%; mortality at 5 µg/mL (Mythimna separata [9]): 60%; mortality at 10 µg/mL (Mythimna separata [2]): 100%; mortality at 20 µg/mL (Mythimna separata [12]): 100%
